The text below walks through data of the RNAGym collection of RNA variant scans (doi:10.1126/science.aae0568).

Variants at the floor of the assay were thinned out.

B1: tRNA (parent)
chain: GUUCCGUUGGCGUAAUGGUAACGCGUCUCCCUCCUAAGGAGAAGACUGCGGGUUCGAGUCCCGUACGGAACG

This series covers variants of B1. As to the kind of experiment: yeast fitness relative to wild type (ratio to wild type); higher = fitter; tRNA-Arg(CCU), competitive growth, 37 C, YPD. In outline: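 The tRNA-Arg(CCU) gene variants were made by chemical synthesis with a 3% per-site mutation rate at 69 sites and inserted at the native genomic locus of Saccharomyces cerevisiae. After pooling, the strains were competed in YPD at 37°C for 24 hours in six parallel replicates. Gene amplicons from the start population and each end population were read by 100-nucleotide paired-end sequencing, and Darwinian fitness relative to wild type was taken from genotype frequency changes. Genotypes needed ≥ 100 starting reads, and estimates < 0.5 were set to 0.5.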
With U3C G9A G17A, the yeast fitness turned out to be 0.798.
For U3C C30G A43C G67C, the yeast fitness was at most 0.5.
The value for U3C C31U C49U was 0.919; that for U3C G6A A14G G18C C30U C31U G48A C55G was at most 0.5; that for U3C C34A A37C G39A A45G C62U was 0.534.
In the case of U3C C31U C61A, the yeast fitness came to 0.567.
The value for U3C C49U was 0.891; that for U3C G6A C30U G39A A45G C46U C49G was at most 0.5; that for U3C G9A A65G was 0.888.
For U3C C29G G56A C62G C66G, the yeast fitness was at most 0.5.
For U3C C34A G44A U54A, the yeast fitness was at most 0.5.
For U3C G10A, the yeast fitness is 0.718.
The value for U3C C31U A69U was 0.782.
Turning to U3C C46G A69U, the yeast fitness came to 0.807.
Take U3C C55A A65U: the yeast fitness is at most 0.5.
On to U3C G10A C22A C24G U54C, for which the yeast fitness is at most 0.5.
The value for U3C G18A U53A U54G G63A was at most 0.5; that for U3C G12A A37C A45U G48C was 0.591; that for U3C C30G A43C C60G C66G A69G was at most 0.5.
For U3C G12A C49U, the yeast fitness is 0.569.
On to U3C C30G C31U C60G C61G, for which the yeast fitness was 0.571.
The value for U3C C27G was 0.714; that for U3C G10C C30U U54A was at most 0.5; that for U3C C31G was 0.86.
The value for U3C C31U was 0.891; that for U3C C30A C61U was 0.678.
In the case of U3C C27A C31G, the yeast fitness came out at 0.604.
U3C C62U G67A: the yeast fitness was found to be 0.587.
Turning to U3C C27G C33A G51A, the yeast fitness is at most 0.5.
U3C C29G C46U C49U U59G A65U G68A: the yeast fitness was at most 0.5.
On to U3C C27G G39A C46U G67A, for which the yeast fitness was at most 0.5.
Consider U3C G12C A37U G51A C62U, for which the yeast fitness amounted to 0.607.
Consider U3C C30G G52A A70U, for which the yeast fitness was found to be 0.641.
The value for U3C C29G C30G A37C G39A was at most 0.5; that for U3C C29U C60G was 0.568.
The value for U3C C30A A65G was 0.702; that for U3C C34U U53C was at most 0.5.
For the variant U3C C31G G51C, the yeast fitness was 0.55.
The value for U3C C31U G44A was 0.721.
The value for U3C C46A G56A was 0.699; that for U3C G9A U19C was 0.816.
The value for U3C C30G was 0.677; that for U3C G9C C11U C30G A43C C55U was at most 0.5.
Take U3C C31U C66U: the yeast fitness stood at 0.898.
With U3C G10A U54C G56C G58A, the yeast fitness was 0.553.
On to U3C C34A, for which the yeast fitness was determined as 0.665.
The value for U3C C34U was 0.789; that for U3C G12A A37C A45U G48C C66U G67C A70G was at most 0.5.
The value for U3C C27U G58C A69C was 0.793.
Turning to U3C C46U A69U, the yeast fitness stood at 0.789.
The value for U3C C31G A57G was 0.589; that for U3C C29U A36U C66U G67A was at most 0.5.
As to U3C C30U C46A U54A A57G, the yeast fitness was at most 0.5.
In the case of U3C C55G, the yeast fitness stood at 0.619.
On to U3C C60A, for which the yeast fitness was 0.619.
Take U3C C34A G44A G52A U53C C55U: the yeast fitness is 0.527.
The value for U3C G12A A20C G23C G56C A65C G68A was at most 0.5; that for U3C C27G C33U A43U was at most 0.5.
The value for U3C G23A was 0.701.
The value for U3C C31U A43G A69U was 0.733; that for U3C G6A G18C C30U C31U G48A C55G G67A was at most 0.5.
Take U3C G12A C31G U59A: the yeast fitness stood at 0.537.
The value for U3C G12C A20U C22G G50A C61A was at most 0.5; that for U3C C62G G68A was at most 0.5.
The value for U3C G12C A37U G51A C62U G63A was at most 0.5.
The value for U3C C31U G48A was 0.734; that for U3C G12A C30U G44A C61U was at most 0.5; that for U3C G17U C31A was at most 0.5.
Turning to U3C C49A G51C, the yeast fitness was found to be 0.694.
The value for U3C C46U U54A was at most 0.5; that for U3C G9A A42U A70U was at most 0.5.
Turning to U3C C30U C33G, the yeast fitness is at most 0.5.
The value for U3C C46A G58C was 1.04; that for U3C G12C A20G A43G C61U was at most 0.5; that for U3C G9A was 1.04.
Regarding U3C G9C, the yeast fitness was 0.712.
U3C G18C C31G U59A G67A: the yeast fitness is at most 0.5.
The value for U3C C60A C66U was 0.651; that for U3C C27G C33G A42G A45G was at most 0.5; that for U3C C31U G52C was 0.591.
On to U3C C27U G56A C61A, for which the yeast fitness was at most 0.5.
U3C G6C A14U G25A G38A U47A C60G A70G: the yeast fitness stood at 0.51.
In the case of U3C G9A C30A G67U, the yeast fitness is at most 0.5.
Consider U3C C46G C62A, for which the yeast fitness was determined as 0.564.
The value for U3C C31U U47C was 0.864.
As to U3C C30U G38A G44C U54A, the yeast fitness was at most 0.5.
The value for U3C C46U was 0.892.
For the variant U3C G9C C30G A43C, the yeast fitness is at most 0.5.
The value for U3C C31U A70G was 0.812; that for U3C G18A U53A U54G A70G was at most 0.5.
Consider U3C C31U G67C, for which the yeast fitness came to 0.797.
The value for U3C G9A A14G C66U was at most 0.5.
As to U3C C46A G48A C66U, the yeast fitness was found to be 0.629.
The value for U3C C31G U59A was at most 0.5.
As to U3C C61G, the yeast fitness worked out at 0.604.
The value for U3C C61U was 0.847.
With U3C G18A U32G A43C G51A, the yeast fitness is 0.626.
The value for U3C G12A C29G C34U A36C G56C was at most 0.5.
As for U3C G17C A40G U54C, the yeast fitness is 0.59.
Take U3C G17A C60A C66U: the yeast fitness is at most 0.5.
The value for U3C G9A A15U C30A C34A A42G was at most 0.5; that for U3C G17C C29G C49G was 0.885; that for U3C C30A G51A was 0.602.
Regarding U3C C62G, the yeast fitness is 0.853.
The value for U3C C46U U64C was 0.802.
The value for U3C G9A C34U A65U was at most 0.5.
Take U3C C34G A65G: the yeast fitness was 0.757.
For the variant U3C G6C A14U G25A G38A U47A A69C, the yeast fitness was at most 0.5.
In the case of U3C G9A G68A, the yeast fitness worked out at 0.843.
For the variant U3C C49U A70C, the yeast fitness came out at 0.751.
As to U3C G9A C11U, the yeast fitness came out at 0.808.
The value for U3C G12A U28C A37C A45U G48C was at most 0.5; that for U3C C33G C55U was at most 0.5; that for U3C C27U A69U was 0.806.
Turning to U3C G18A U32G A37G A43C G51A, the yeast fitness was at most 0.5.
The value for U3C G9C C11U C29G C30A U64G A69C was at most 0.5; that for U3C C31U A40C was 0.654.
The value for U3C C31U A42G was 0.798; that for U3C C31U C62G was 0.665.
The value for U3C C30G C62A was at most 0.5; that for U3C G17A C29U C33U C60G was at most 0.5.
Turning to U3C G12A U28C G48C G63C, the yeast fitness was at most 0.5.
The value for U3C C31G U32C G38C C46G G48C G68C was at most 0.5.
The value for U3C C27G C49A A70G was 0.593; that for U3C C34A G44A G52A C55U A70G was at most 0.5.
The value for U3C G6A G18C A45U G68A was at most 0.5; that for U3C C31G G67U was at most 0.5; that for U3C G9C C11U C30G A43C was 0.519.
Take U3C G9A A69C: the yeast fitness was determined as 0.905.
On to U3C G12A C29G C34U A36C C61A, for which the yeast fitness stood at 0.587.
Turning to U3C C60G G67C, the yeast fitness was at most 0.5.
On to U3C G9C C11U C30G A43C U64C, for which the yeast fitness was at most 0.5.
As to U3C C31U U59G, the yeast fitness turned out to be 0.579.
Consider U3C C30A A69U, for which the yeast fitness was 0.745.
In the case of U3C C62U U64A, the yeast fitness is at most 0.5.
As for U3C C31U G63A, the yeast fitness turned out to be 0.771.
The value for U3C G12C was 0.716; that for U3C G9A G50A was 0.838; that for U3C G12A A45U A69C was at most 0.5.
The value for U3C G9C A70U was at most 0.5; that for U3C C27G C49G was at most 0.5; that for U3C C30G A43C G48A was at most 0.5.
The value for U3C C34A G52A was at most 0.5; that for U3C C27U C30U U53A A69C was at most 0.5.
Turning to U3C C29G G38A A43G G50A, the yeast fitness is at most 0.5.
For U3C C33G C60A C66G, the yeast fitness was at most 0.5.
The value for U3C C49G U59A was at most 0.5; that for U3C C33G C60A was at most 0.5.
The value for U3C G9A A20C C29U G50C U59G C62U G68A was at most 0.5; that for U3C G10C C11G C24G was at most 0.5.
The value for U3C C27G G48C was 0.522; that for U3C G10C C27U was at most 0.5.
For the variant U3C C29U, the yeast fitness was found to be 0.844.
U3C C29G: the yeast fitness came out at 0.679.
In the case of U3C C24U U26C G63A A65G, the yeast fitness was at most 0.5.
As to U3C C27G C33G G51C C60U C61U, the yeast fitness was at most 0.5.
On to U3C G10C C22U C55G, for which the yeast fitness is at most 0.5.
The value for U3C C46U A65U was 0.739; that for U3C G9A A57G A65U was at most 0.5.
The value for U3C C55G G68C was at most 0.5.
The value for U3C G10A U13C G58C was at most 0.5; that for U3C G9C C11U C30G C55A A69C was at most 0.5.
Take U3C G9C C46U: the yeast fitness was 0.567.
For U3C C30A A40U, the yeast fitness was 0.634.
With U3C G6A, the yeast fitness was determined as 0.866.
The value for U3C G6C was 0.753; that for U3C G10A A40C C55G was at most 0.5.
